Compound activity deposited in PubChem BioAssay by several laboratories.
NR1D1 modulator: Rev-erb alpha (human) modulation | P20393 | Rev-erbα–FITC-DNA binding, fluorescence polarization, 90 min | activity, % at 10 µM | 0.79% of 370,000 active | AID 1259318;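 active = activity above about 14%, limit read from the data; passing the limit was not always enough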;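 note: 0% = DMSO wells with 35 nM protein and 100% = DMSO wells with 750 nM protein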
PG9 binder: binds the HIV-1 gp120 antibody PG9 | inhibition, % at 6.7 µM | TR-FRET gp120-PG9 antibody binding | AID 624416 | 0.43% of 360,000 active; in the data active = inhibition above about 8.5%
NR2E3 ag-1: human photoreceptor-specific nuclear receptor agonism; Q9Y5X4; CHO-S Gal4-NCOR/VP16-NR2E3 two-hybrid, luciferase; inhibition of corepressor binding, % at 3.98 µM; 0.35% of 360,000 active; AID 602229;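 active = inhibition above the mean of all tested compounds plus 3 SD, cut at about 70% in these data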;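 note: 0% = DMSO with NR2E3 transfected cells and 100% = cells lacking NR2E3 construct; higher means lower luciferase signal from less NR2E3 corepressor binding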
Target sequence (Q9Y5X4 whole entry, looked up, the tested form may be a part): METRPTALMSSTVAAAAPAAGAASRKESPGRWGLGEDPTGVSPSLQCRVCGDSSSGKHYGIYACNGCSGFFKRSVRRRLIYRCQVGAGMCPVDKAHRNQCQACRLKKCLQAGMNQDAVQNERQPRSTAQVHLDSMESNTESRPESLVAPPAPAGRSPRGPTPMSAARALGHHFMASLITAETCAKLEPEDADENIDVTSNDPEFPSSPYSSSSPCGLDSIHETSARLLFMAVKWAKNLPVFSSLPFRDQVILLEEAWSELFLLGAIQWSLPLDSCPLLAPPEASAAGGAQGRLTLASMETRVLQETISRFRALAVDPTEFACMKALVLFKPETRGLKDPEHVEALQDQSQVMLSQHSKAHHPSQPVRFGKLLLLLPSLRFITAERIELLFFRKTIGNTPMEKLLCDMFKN
VLA-4 inh: inhibition in a human VLA-4 binding assay; VLA-4 expressing cells, ligand binding flow cytometry; 0.2% of 330,000 active; inhibition, % (about 7 µM as worked out from the volumes in the protocol); AID 2557; in the data active = inhibition above about 50%
NR2E3 ag-2: NR2E3 (human) agonism; Q9Y5X4; GST-NR2E3/biotin-RetCOR TR-FRET, 1536-well; inhibition of corepressor binding, % at 4.78 µM; 0.12% of 320,000 active; AID 2300;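 active = percent inhibition above the cutoff of mean plus 3 SD of all tested compounds, set per screening campaign, cut at about 20% in these data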;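 note: 0% = DMSO wells and 100% = biotin wells as full block of FRET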
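System: GST-tagged NR2E3 plus biotinylated RetCOR corepressor; Buffer or medium: pH 7.5 Tris-based buffer; Probe or stimulus: RetCOR corepressor, biotinylated, 7 nM; Doses: compound at 4.8 µM, single dose; Schedule: 5 h incubation at 4 °C; Technique: time-resolved FRET; Evaluation: percent inhibition of TR-FRET ratio; Replication: one well per compound, singlicate testing.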
PG9 bind confirm: PG9 antibody binding, confirmed. shares compounds with PG9 binder. TR-FRET PG9 antibody binding, biochemical. inhibition, % at 6.7 µM. 90% of 1,500 active. AID 651571; in the data active = inhibition above about 9%
PGV04 Ab binding: PGV04 control antibody binding, counter-screen | shares compounds with PG9 binder | AID 651604 | 95% of 1,500 active | TR-FRET PGV04 antibody-gp120 binding, biochemical | inhibition, % at 6.7 µM; in the data active = inhibition above about 9.5%
PG9 bind DR: PG9 antibody binding, dose response. AID 651848. shares compounds with PG9 binder. IC50, µM. TR-FRET PG9 antibody-gp120 binding inhibition. 95 tested, under 10 active; in the data active = IC50 below about 10 µM
PGV04 binding DR: counter-screen for PG9 binders: binding to control antibody PGV04; shares compounds with PG9 binder; TR-FRET binding to control antibody PGV04; IC50, µM; 20% of 95 active; AID 651937
PG126 binding DR: PG126 binding, dose response counter-screen; shares compounds with PG9 binder; TR-FRET binding to antibody PG126, counterscreen; IC50, µM; 20% of 95 active
NR1D1 mod conf: Rev-erb alpha (human) modulation, hit confirmation | 61% of 3,000 active | activation, % at 25 µM | AID 1259319 | Rev-erb alpha FITC-DNA binding, fluorescence polarization, 90 min | shares compounds with NR1D1 modulator;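 active = activation at or above a set limit, or at least 3 SD above the negative control mean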;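 note: 0% = 35 nM protein with DMSO and 100% = 750 nM protein high control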
RORg DNA counter: RORgamma DNA-binding activity, dose-response counter-screen | shares compounds with NR1D1 modulator | purified RORgamma protein-FITC-DNA binding, fluorescence polarization | IC50, µM | 8% of 910 active | AID 1259320;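 active = Compounds whose fitted half-maximal concentration for disrupting protein-DNA binding is below 10 micromolar; the record names Rev-erb in its text, so the target is in doubt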
* hit, by the source's call. A selection: hits, their analogues and other compounds. The true share with any hit is near 1.6%. Cut-off read from the data, not from the text of the source, unless noted: active = IC50 below about 9 µM; inactive = the rest.

What do the screens show for `C=C1c2c(Cl)ccc(O)c2C(O)=C2C(=O)[C@]3(O)C(O)=C(C(N)=O)C(=O)[C@@H](N(C)C)[C@@H]3[C@@H](O)[C@H]12`?
NR1D1 modulator: -31

Results for N#C/C(C(=O)NCc1ccco1)=C1/SC=C(c2ccccc2)N1c1ccccc1 ?
NR1D1 modulator: 38*; PG9 binder: 41*; NR2E3 ag-1: -1; VLA-4 inh: 0; NR2E3 ag-2: -2; PG9 bind confirm: 42*; PGV04 Ab binding: 59*; NR1D1 mod conf: 30*

What do the screens show for `COc1cc(NC(=O)c2ccc(-c3ccc(Br)cc3)o2)ccc1NC(=O)C(C)C`?
NR1D1 modulator: 37*; PG9 binder: 22*; NR2E3 ag-1: -11; VLA-4 inh: 18; NR2E3 ag-2: 0; PG9 bind confirm: 41*; PGV04 Ab binding: 30*; NR1D1 mod conf: 16

Results for CCCCNC(=O)O[C@H]1CC[C@@]23CCCN2C(=O)CCC[C@H]3[C@H]1C ?
NR1D1 modulator: -3

Results for COc1ccccc1NC(=O)COC(=O)c1ccc2c(c1)OCCO2 ?
NR1D1 modulator: 22*; PG9 binder: 11*; NR2E3 ag-1: -23; VLA-4 inh: 15; NR2E3 ag-2: 4; PG9 bind confirm: 6; PGV04 Ab binding: 10*; NR1D1 mod conf: 32*; RORg DNA counter: >40

What do the screens show for `COc1cccc(C(=O)N=c2sc3cc(S(C)(=O)=O)ccc3n2C)c1`?
NR1D1 modulator: 7; PG9 binder: 39*; NR2E3 ag-1: -67; VLA-4 inh: 0; NR2E3 ag-2: -56; PG9 bind confirm: 46*; PGV04 Ab binding: 60*

How did CC(=O)Nc1ccc(OCCOc2ccc(/C=C3\C(=N)N4N=C(C(C)C)SC4=NC3=O)cc2)cc1 do in these assays?
NR1D1 modulator: -5; PG9 binder: -1; NR2E3 ag-1: -28; VLA-4 inh: -11; NR2E3 ag-2: -2

How did O=S1(=O)N[C@H](Cc2ccccc2)COc2cc(Br)ccc21 do in these assays?
NR1D1 modulator: -6; PG9 binder: 0

What do the screens show for `Cc1cccc(Cn2cc(CN3CC(N(C)CCCOC(=O)c4cc(C)cc(C)c4)CS3(=O)=O)nn2)c1` (stereo not drawn)?
NR1D1 modulator: -2

What do the screens show for `COC(=O)Cn1c(=NC(=O)c2ccc(OC)cc2)sc2cc(OC)ccc21`?
NR1D1 modulator: 34*; PG9 binder: 64*; NR2E3 ag-1: -9; VLA-4 inh: 0; NR2E3 ag-2: 1; PG9 bind confirm: 49*; PGV04 Ab binding: 60*; NR1D1 mod conf: -3

How did C=CCNC(N)=S do in these assays?
NR1D1 modulator: -3; PG9 binder: -4; NR2E3 ag-1: -2; VLA-4 inh: 8; NR2E3 ag-2: -1

What do the screens show for `C=CCNC(=O)c1ccc(Cn2c(=S)[nH]c3cc4c(cc3c2=O)OCO4)cc1`?
NR1D1 modulator: 58*; PG9 binder: 23*; NR2E3 ag-1: 10; VLA-4 inh: -8; NR2E3 ag-2: -54; PG9 bind confirm: 16*; PGV04 Ab binding: 31*; NR1D1 mod conf: 64*; RORg DNA counter: inactive

Results for COn1c2c(c3c4no[n+]([O-])c4ccc31)CCCC2 ?
NR1D1 modulator: -4; PG9 binder: -3; NR2E3 ag-1: -6; VLA-4 inh: -4; NR2E3 ag-2: 5

Results for N#Cc1nc(-c2ccc(OCc3ccccc3)cc2)oc1N1CCC(C(N)=O)CC1 ?
NR1D1 modulator: 41*; PG9 binder: 9.5*; NR2E3 ag-1: -11; VLA-4 inh: 8; NR2E3 ag-2: 4; PG9 bind confirm: 9.1*; PGV04 Ab binding: 16*; NR1D1 mod conf: 8

How did C=CCn1c(SCC(=O)Nc2sccc2C#N)nc2sc(C)c(C)c2c1=O do in these assays?
NR1D1 modulator: 97*; PG9 binder: 11*; NR2E3 ag-1: 8; VLA-4 inh: 17; NR2E3 ag-2: 9; PG9 bind confirm: 26*; PGV04 Ab binding: 44*; NR1D1 mod conf: 63*; RORg DNA counter: >40

Results for COc1ccccc1NC(=O)c1oc2ccccc2c1NC(=O)C1CC1 ?
NR1D1 modulator: 5; PG9 binder: -2; NR2E3 ag-1: -43; VLA-4 inh: -2; NR2E3 ag-2: 0

What do the screens show for `CC(C)C(=O)Nc1cccc(C(=O)OCC(=O)c2ccc(Cl)cc2Cl)c1`?
NR1D1 modulator: 19*; PG9 binder: 53*; NR2E3 ag-1: -42; VLA-4 inh: 12; NR2E3 ag-2: -1; PG9 bind confirm: 40*; PGV04 Ab binding: 58*; NR1D1 mod conf: 9

How did COc1cc(NC(=O)c2ccccn2)ccc1NC(=O)c1ccccc1Cl do in these assays?
NR1D1 modulator: -5

What do the screens show for `CCOC(=O)C1=C(COC(=O)/C=C/c2cc(Br)ccc2F)NC(=O)NC1C` (stereo not drawn)?
NR1D1 modulator: -5; PG9 binder: -1; NR2E3 ag-1: 2; VLA-4 inh: 0; NR2E3 ag-2: -2

How did N#Cc1c(N)nc(SCC(=O)NCc2ccc3c(c2)OCO3)c(C#N)c1-c1cccs1 do in these assays?
NR1D1 modulator: 85*; PG9 binder: 50*; NR2E3 ag-1: -26; VLA-4 inh: -5; NR2E3 ag-2: -1; PG9 bind confirm: 23*; PGV04 Ab binding: 40*; NR1D1 mod conf: 54*; RORg DNA counter: >40

What do the screens show for `O=C(CCC(=O)N1CCN(c2ccccn2)CC1)c1ccc(Cl)s1`?
NR1D1 modulator: 3; PG9 binder: -1; NR2E3 ag-1: -21; VLA-4 inh: -11; NR2E3 ag-2: 5

How did COc1cccc(C(=O)Nc2ccc3c(C)cc(=O)oc3c2)c1 do in these assays?
NR1D1 modulator: 20*; PG9 binder: 9.7*; NR2E3 ag-1: -172; VLA-4 inh: 3; PG9 bind confirm: 21*; PGV04 Ab binding: 31*; NR1D1 mod conf: 0

How did Clc1ccc(-c2nnc3sc(-c4ccc(Br)o4)nn23)c(Cl)c1 do in these assays?
NR1D1 modulator: 8; PG9 binder: -4; NR2E3 ag-1: 6; VLA-4 inh: -3; NR2E3 ag-2: 2
